MEKK2mut PB1 HTS = MEK5 binding signal on mutant MEKK2 PB1, primary screen, biochemical, multiplex bead flow cytometry, Alexa488-MEK5; Alexa488-MEK5 binding to MEKK2 mutant; percent response, % at 10 µM; actives 0.35% (n = 290,000); AID 1530, 2009; in the data active = percent response above about 24%, passing the limit was not always enough
MEKK3 PB1 HTS = modulators of MEKK3-MEK5 PB1 binding, primary screen, biochemical, wildtype MEKK3, multiplex bead flow cytometry, Alexa488-MEK5. Mitogen-activated protein kinase kinase kinase 3 (Homo sapiens), Q99759. bead-based flow cytometry, Alexa488-MEK5 binding to MEKK3; actives lie on both sides; 0 = blocked by unlabeled MEK5, 100 = vehicle. binding response (% of control), % at 10 µM. actives 1.4% (n = 290,000). AID 1529, 2009;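 active = binding response more than 3 SD above or below the average of its plate-row segment, actives on both sides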;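 note: Alexa488 bead fluorescence after subtracting the streptavidin-only scavenger bead signal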
Target sequence (Q99759 whole entry, looked up): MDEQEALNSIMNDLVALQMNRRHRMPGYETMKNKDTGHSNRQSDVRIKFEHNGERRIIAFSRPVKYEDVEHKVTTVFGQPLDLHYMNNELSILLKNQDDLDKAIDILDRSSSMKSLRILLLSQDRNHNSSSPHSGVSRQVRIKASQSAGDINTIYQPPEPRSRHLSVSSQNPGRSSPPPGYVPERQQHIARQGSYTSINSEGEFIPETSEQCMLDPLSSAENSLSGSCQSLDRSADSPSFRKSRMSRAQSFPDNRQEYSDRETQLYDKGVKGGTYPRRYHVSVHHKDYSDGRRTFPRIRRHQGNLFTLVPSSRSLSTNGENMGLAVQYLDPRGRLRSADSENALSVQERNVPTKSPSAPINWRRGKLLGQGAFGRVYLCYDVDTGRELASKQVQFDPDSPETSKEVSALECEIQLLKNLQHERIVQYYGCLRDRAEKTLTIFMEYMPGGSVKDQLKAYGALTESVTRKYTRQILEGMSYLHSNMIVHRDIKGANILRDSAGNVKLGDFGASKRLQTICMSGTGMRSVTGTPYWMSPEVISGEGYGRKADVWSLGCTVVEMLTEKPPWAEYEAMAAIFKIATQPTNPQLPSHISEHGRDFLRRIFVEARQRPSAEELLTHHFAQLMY
NS3 helicase inh = inhibitors of HCV NS3 helicase, primary screen, biochemical, Cy5 molecular beacon fluorescence; Hepatitis C virus NS3 helicase; NS3 helicase DNA unwinding; inhibition, % at 10.9 µM; actives 0.56% (n = 290,000); AID 1800, 2009;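 active = inhibition above the mean of all tested compounds plus 3 SD, set per campaign, cut at about 35% in these data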;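 note: 0% = DMSO wells and 100% = thioflavine S control wells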
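Material: hepatitis C virus NS3 helicase domain fragment enzyme; measured by: Cy5 fluorescence, 0 and 60 min reads; control set: DMSO and thioflavine S; incubation: 60 min unwinding reaction at 25 °C after ATP addition; read-out basis: % inhibition from 60/0 min fluorescence ratio, DMSO 0%, thioflavine S 100%; repeats: singlicate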
DNA FID counter = compounds displacing fluorescent DNA intercalator, primary screen, artefact control for HCV NS3 helicase inhibitor project, biochemical, FID fluorescence. DNA fluorescent intercalator displacement. actives 0.17% (n = 290,000). AID 1845, 2009. inhibition, % at 7.9 µM; in the data active = inhibition above about 37%;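 note: 0% = vehicle and 100% = reference compound; higher means more ethidium bromide displaced from hairpin DNA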
MEKK2 WT-MEK5 = modulators of MEK5 binding to wildtype MEKK2, primary screen, biochemical, multiplex bead flow cytometry, Alexa488-MEK5; Mitogen-activated protein kinase kinase kinase 2 (Homo sapiens), Q9Y2U5; Alexa488-MEK5 binding to MEKK2 WT; actives lie on both sides; binding response (% of control), % at 10 µM; actives 1.1% (n = 290,000); AID 1531, 2009; in the data active = binding response below about 67% or above about 130%
T cruzi repl = inhibitors of intracellular T. cruzi growth, primary screen, luminescence, NIH3T3 host cells; actives 1.4% (n = 300,000); inhibition, % (concentration not given with the values); T. cruzi beta-gal in NIH3T3, 90 h;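 active = mean inhibition across valid replicates above about 55%, limit read from the data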;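 note: signal also drops with host cell toxicity which is not excluded here; 0% = plate median of DMSO wells and 100% = zero luminescence signal; higher percent means less beta-gal luminescence so fewer parasites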
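assay system = mouse NIH/3T3 fibroblasts infected with β-gal-expressing T. cruzi Tulahuen C4 | input = 5,000 NIH/3T3 host cells per well | buffer or medium = DMEM plus 2% FBS | timing = 3 h host attachment, then at least 90 h co-culture | measured by = GalScreen luminescence, 60 min | evaluation = luminescence reflecting intracellular parasite burden, expressed as percent inhibition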
* marks the source's active call; other numbers are inactive results; / = no result shown; [ ] = dose if it differs, or a comment. This is a sample that favours compounds with a hit; in the whole collection about 4.1% have one here.

SMILES	MEKK2mut PB1 HTS	MEKK3 PB1 HTS	NS3 helicase inh	DNA FID counter	MEKK2 WT-MEK5	T cruzi repl
O=C(O)c1ccc(CSc2n[nH]c(-c3ccco3)n2)cc1	1	99	36*	-14	101	-8
COc1cc2c(=O)c(-c3ccc(O)cc3)coc2cc1OC1OC(CO)C(O)C(O)C1O (configuration not stated)	2	93	1	1	91	-8
Cc1ccc(CS(=O)Cc2ccc(C(=O)N3CCN(c4ccc(F)cc4)CC3)o2)cc1 (configuration not stated)	2	109	6	-50	105	10
COc1ccc(C2/C(=C(/O)c3ccc(C)cc3)C(=O)C(=O)N2c2ccccn2)cc1 (configuration not stated)	2	104	27	-38	105	-7
CCCCCc1ccc(OCCCC[n+]2cccc(C)c2)c(CCCCC)c1	-10	72	-37	41*	124	52
O=[N+]([O-])c1ccc(S(=O)(=O)N2CCN(c3ccc(N4CCOCC4)nn3)CC2)cc1	/	/	/	/	/	60*
N#Cc1c(Nc2ccccc2)sc(C(=O)c2ccc(F)cc2)c1N	-1	101	4	-4	99	4
Cc1cc(C)c(C#N)c(SCC(=O)Nc2nnc(-c3ccccc3)s2)n1	3	104	-7	-3	107	55*
O=[N+]([O-])c1cc(Oc2cccnc2)cc([N+](=O)[O-])c1	-2	103	-8	7	105	61*
Cc1cc(C)c2c(N)c(C(=O)NN3CC(=O)N(c4ccccc4)CC3=O)sc2n1	-1	97	-7	-8	99	-2
COc1ccc(C(CNC(=O)c2oc3cc(Br)ccc3c2C)N2CCCCC2)cc1 (configuration not stated)	30*	107	-30	6	141*	5
CN1c2ccsc2/C(=N/Nc2ccc(F)cc2)CS1(=O)=O	-8	91	-23	2	85	64*
COc1ccc(N(CCCN2C(=O)c3cccc4cccc(c34)C2=O)C(=O)c2cccnc2)cc1	-1	112	-2	-33	107	68*
Cc1nn(Cc2ccc(Cl)cc2)c(C)c1NC(=O)CCCn1nc([N+](=O)[O-])c(Cl)c1C	-4	84	5	-34	86	57*
Cc1csc(SC(C)c2nc3scc(-c4ccccc4)c3c(=O)[nH]2)n1 (configuration not stated)	6	105	1	-22	104	3
CCO[C@@H]1OC(C(=O)N2CCN(Cc3ccc4c(c3)OCO4)CC2)=C[C@H](C2CCCCC2)[C@H]1CCCO	3	78	-10	-37	73	72*
CC(C)CCOC(=O)C[N+](C)(C)CCOC1CC2CCC1(C)C2(C)C (configuration not stated)	-10	88	-40	23	97	61*
COc1ccc(-n2nc(C(=O)c3cccs3)cc(-c3nc4ccccc4[nH]3)c2=N)cc1	7	114	-12	-1	124	73*
Cc1c(CCC(=O)NCCCn2ccnc2)c(=O)oc2c(C)c3occ(C(C)(C)C)c3cc12	1	104	8	38*	107	43
CCS(=O)(=O)c1ccc2oc(Nc3cccc(OC)c3)nc2c1	-2	103	-3	8	96	1
O=C(Cn1cnc2ccccc2c1=O)Nc1ccc2c(c1)CCC2	7	98	3	1	101	19
Cc1cc2c(ncn2Cc2ccccc2)c(N)c1C	1	100	11	-7	101	-11
Cc1cc(C)n(CCCN2CCC(C(=O)Nc3cccc(-c4cccc(F)c4)c3)CC2)n1	25*	109	-42	24	158*	10
O=[N+]([O-])c1ccc(S(=O)(=O)c2ccccc2)nc1	10	105	2	-6	103	73*
Cc1ccsc1/C=C(\C(=O)c1ccc(OC(C)C)cc1)c1nc2ccccc2o1	-5	96	0	-8	92	68*
SMILES	MEKK2mut PB1 HTS	MEKK3 PB1 HTS	NS3 helicase inh	DNA FID counter	MEKK2 WT-MEK5	T cruzi repl
CC1(C)CC(N2CCN(Cc3ccccc3)CC2)=CC(=[N+]2CCCCC2)C1	1	104	3	7	108	62*
COc1ccc(Nc2nc(N3CCCCC3)nc3ccccc23)c(OC)c1	6	107	-26	15	114	58*
CCN1CCN(CCNC(=O)c2ccc3nc(-c4cccc(C)c4)c(-c4cccc(C)c4)nc3c2)CC1	25*	104	-87	31	151*	48
CC(O)c1ccc(Oc2cnccn2)cc1 (configuration not stated)	3	96	9	-2	99	-9
COc1ccc(CNc2nc(-c3cccnc3)nn2C(=O)C(C)C)cc1	-1	100	7	-3	97	-10
S=C(CN1CCCC1=S)NCCc1ccccc1	-7	97	-26	-2	94	-12
Cc1ccc2c(c1)CCCN2S(=O)(=O)c1cccc(C(=O)Nc2ccccc2C(=O)O)c1	9	102	35	23	104	58*
Cc1cc(/C=C2\C(=N)N3N=C(c4ccco4)SC3=NC2=O)c(C)n1Cc1ccccc1	0	106	24	-17	101	-5
Cc1c(OCC(=O)NC2CC(C)(C)NC(C)(C)C2)ccc2c3c(c(=O)oc12)CCC3	1	96	-2	39*	102	-9
COCCNC(=O)C(c1ccc(C)o1)N(C(=O)Cn1nnc2ccccc21)c1ccccc1 (configuration not stated)	2	107	3	-11	81	-6
Cc1ccc(S(=O)(=O)N2CCC(=O)N(C(COCc3ccc(Cl)cc3Cl)Cc3ccccc3)CC2)cc1 (configuration not stated)	2	76	0	-5	89	75*
CS(=O)(=O)c1nc(-c2ccco2)cc(C(F)(F)F)n1	-8	101	-7	-1	96	55*
N=C(N)c1ccc(/C=C/c2ccc(C(=N)N)cc2O)cc1	-11	66	-16	53*	95	0
CC(=O)O[C@@H]1[C@@]2(C)O[C@H]2CC[C@]23O[C@H]2[C@H](OC3=O)C2=C(C)C(=O)O[C@@]21O	4	110	3	3	100	2
O=[N+]([O-])c1ccc(/C=N/N=C/c2ccc([N+](=O)[O-])o2)o1	-1	105	23	12	103	/

High-throughput results: PubChem, several laboratories
